Columns and labels:
[1] = Inhibition of HCV NS5B Cdelta21 RNA polymerase activity assessed as incorporation of [33P]-CTP into heteropolymer RNA template after 150 mins; parameters: species or system Hepacivirus hominis
Summary of the method: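 Radiolabeled nucleotide incorporation using 30 nM NS5B (Δ21) with 100 nM heteropolymer RNA template and 0.25 mM trinucleotide initiator. Buffer: 20 mM HEPES pH 7.3, 7.5 mM DTT, 20 units/mL RNasin, 10 mM MgCl₂, 60 mM NaCl, BSA, GTP/ATP/UTP, [³³P]-CTP with 20 nM CTP. Run 150 min at room temperature, EDTA-stopped, filter-washed, incorporated label counted. IC50 from 10 twofold dilutions in duplicate.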

Hepatitis C virus = assay: Antiviral activity against HCV 1b con1 assessed as inhibition of viral RNA replication after 3 days by RT-PCR analysis; assay type: functional, organism-based, Hepacivirus hominis; conditions: Con1, 72 h
Summary of the method: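 Genotype 1b-Con1 replicon cells were seeded at 5000/well one day before dosing. Inhibitor was added at 0.5% final DMSO in medium with 5% FBS, and cells were harvested after 3 days. Replicon RNA was quantified by Taqman real-time RT-PCR normalized to GAPDH RNA. EC50 came from 10 serial twofold dilutions in duplicate.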

| SMILES | IC50 [1] [nM] | EC50 (Hepatitis C virus) [nM] |
| --- | --- | --- |
| Nc1cc(Cn2c(C(=O)NS(=O)(=O)c3ccc(O)cc3)c(-c3ccc[nH]c3=O)c3cc(Cl)ccc32)ccn1 | 24 | 100 |
| Nc1cc(Cn2c(C(=O)NS(=O)(=O)c3cc(F)cc(F)c3)c(-c3ccc[nH]c3=O)c3cc(Cl)ccc32)ccn1 | 26 | 700 |
| Nc1cc(Cn2c(C(=O)NS(=O)(=O)c3cccc(S(N)(=O)=O)c3)c(-c3ccc[nH]c3=O)c3cc(Cl)ccc32)ccn1 | 34 | 1900 |
| COC(=O)c1cccc(S(=O)(=O)NC(=O)c2c(-c3ccc[nH]c3=O)c3cc(Cl)ccc3n2Cc2ccnc(N)c2)c1 | 27 | 300 |
| N#Cc1ccc(S(=O)(=O)NC(=O)c2c(-c3ccc[nH]c3=O)c3cc(Cl)ccc3n2Cc2ccnc(N)c2)cc1 | 36 | 1700 |
| CS(=O)(=O)Nc1cccc(S(=O)(=O)NC(=O)c2c(-c3ccc[nH]c3=O)c3cc(Cl)ccc3n2Cc2ccccc2F)c1 | 18 | 20 |
| Cc1cc(F)ccc1S(=O)(=O)NC(=O)c1c(-c2ccc[nH]c2=O)c2cc(Cl)ccc2n1Cc1ccnc(N)c1 | 34 | 1900 |
| O=C(NS(=O)(=O)C1CCCC1)c1c(-c2ccc[nH]c2=O)c2cc(Cl)ccc2n1Cc1ccccc1F | 28 | 1400 |
| Nc1cc(Cn2c(C(=O)NS(=O)(=O)c3ccccc3)c(-c3ccc[nH]c3=O)c3cc(Cl)ccc32)ccn1 | 16 | 400 |
| CS(=O)(=O)NCc1c(-c2ccc[nH]c2=O)c2cc(Cl)ccc2n1Cc1ccnc(N)c1 | > 20000 | – |
| CS(=O)(=O)NC(=O)c1c(-n2c(=O)[nH]c3cscc3c2=O)c2cc(C(F)(F)F)ccc2n1Cc1ccccc1F | 15 | 700 |
| CC(C)(C)S(=O)(=O)NC(=O)c1c(-c2ccc[nH]c2=O)c2cc(Cl)ccc2n1Cc1ccnc(N)c1 | 31 | 1000 |
| Nc1cc(Cn2c(C(=O)NS(=O)(=O)Cc3ccccc3)c(-c3ccc[nH]c3=O)c3cc(Cl)ccc32)ccn1 | 24 | 1200 |
| Nc1cc(Cn2c(CC(=O)O)c(-c3ccc[nH]c3=O)c3cc(Cl)ccc32)ccn1 | 7000 | – |
| Nc1cc(Cn2c(C(=O)NS(=O)(=O)c3cc(F)ccc3F)c(-c3ccc[nH]c3=O)c3cc(Cl)ccc32)ccn1 | 28 | 700 |
| CS(=O)(=O)NCCS(=O)(=O)NC(=O)c1c(-c2ccc[nH]c2=O)c2cc(Cl)ccc2n1Cc1ccccc1F | 5 | 470 |
| Nc1cc(Cn2c(C(=O)NS(N)(=O)=O)c(-c3ccc[nH]c3=O)c3cc(Cl)ccc32)ccn1 | 29 | 2200 |
| CS(=O)(=O)NC(=O)c1c(-c2ccc[nH]c2=O)c2cc(Cl)ccc2n1Cc1ccccc1F | 33 | 230 |

The remaining lines, values ahead:

| IC50 [1] [nM] | EC50 (Hepatitis C virus) [nM] | SMILES |
| --- | --- | --- |
| 8 | 2800 | O=C(NS(=O)(=O)CCCCl)c1c(-c2ccc[nH]c2=O)c2cc(Cl)ccc2n1Cc1ccccc1F |
| – | 11 | CS(=O)(=O)Nc1cccc(S(=O)(=O)NC(=O)c2c(-c3ccc[nH]c3=O)c3cc(Cl)ccc3n2Cc2ccnc(N)c2)c1 |
| 35 | 400 | Nc1ccc(S(=O)(=O)NC(=O)c2c(-c3ccc[nH]c3=O)c3cc(Cl)ccc3n2Cc2ccnc(N)c2)cc1 |
| 570 | 8000 | O=c1[nH]cccc1-c1c(-c2nc3ccccc3[nH]2)n(Cc2ccc(F)cc2F)c2ccc(Cl)cc12 |
| 2700 | – | NS(=O)(=O)c1c(-c2ccc[nH]c2=O)c2cc(Cl)ccc2n1Cc1ccc(F)cc1F |
| > 20000 | 8300 | N#Cc1c(-c2ccc[nH]c2=O)c2cc(Cl)ccc2n1Cc1ccnc(N)c1 |
| 43 | 1500 | Nc1cc(Cn2c(C(=O)NS(=O)(=O)c3cccc(Cl)c3)c(-c3ccc[nH]c3=O)c3cc(Cl)ccc32)ccn1 |
| 31 | 800 | Nc1cc(Cn2c(C(=O)NS(=O)(=O)c3ccccc3F)c(-c3ccc[nH]c3=O)c3cc(Cl)ccc32)ccn1 |
| 27 | 3000 | CS(=O)(=O)NC(=O)c1c(-c2c[nH]c(=O)[nH]c2=O)c2cc(Cl)ccc2n1Cc1ccnc(N)c1 |
| 18 | 600 | CCS(=O)(=O)NC(=O)c1c(-c2ccc[nH]c2=O)c2cc(Cl)ccc2n1Cc1ccnc(N)c1 |
| > 20000 | – | CCOC(=O)c1c(-c2ccc[nH]c2=O)c2cc(Cl)ccc2n1Cc1ccnc(N)c1 |
| 20 | 500 | CS(=O)(=O)Nc1ccc(S(=O)(=O)NC(=O)c2c(-c3ccc[nH]c3=O)c3cc(Cl)ccc3n2Cc2ccnc(N)c2)cc1 |
| 13 | 400 | CC(C)S(=O)(=O)NC(=O)c1c(-c2ccc[nH]c2=O)c2cc(Cl)ccc2n1Cc1ccccc1F |
| 18 | 300 | CS(=O)(=O)NC(=O)c1c(-c2ccc[nH]c2=O)c2cc(Cl)ccc2n1Cc1ccnc(N)c1 |
| 22 | 500 | COc1ccc(S(=O)(=O)NC(=O)c2c(-c3ccc[nH]c3=O)c3cc(Cl)ccc3n2Cc2ccnc(N)c2)cc1 |
| 12 | 600 | Nc1cc(Cn2c(C3=NS(=O)(=O)c4ccccc4N3)c(-c3ccc[nH]c3=O)c3cc(Cl)ccc32)ccn1 |
| 32 | 1100 | COC(=O)c1ccc(S(=O)(=O)NC(=O)c2c(-c3ccc[nH]c3=O)c3cc(Cl)ccc3n2Cc2ccnc(N)c2)cc1 |
| 3000 | – | CCNS(=O)(=O)c1c(-c2ccc[nH]c2=O)c2cc(Cl)ccc2n1Cc1ccc(F)cc1F |
| 49 | 1600 | Nc1cc(Cn2c(C(=O)NS(=O)(=O)c3ccc(F)cc3F)c(-c3ccc[nH]c3=O)c3cc(Cl)ccc32)ccn1 |
| 36 | 1000 | Nc1cccc(S(=O)(=O)NC(=O)c2c(-c3ccc[nH]c3=O)c3cc(Cl)ccc3n2Cc2ccnc(N)c2)c1 |
| 5 | 270 | O=C(NS(=O)(=O)C1CC1)c1c(-c2ccc[nH]c2=O)c2cc(Cl)ccc2n1Cc1ccccc1F |
| 19 | 600 | Cc1ccc(S(=O)(=O)NC(=O)c2c(-c3ccc[nH]c3=O)c3cc(Cl)ccc3n2Cc2ccnc(N)c2)cc1 |
| 6 | 120 | CS(=O)(=O)NC(=O)c1c(-c2ccc[nH]c2=O)c2cc(C(F)(F)F)ccc2n1Cc1ccccc1F |
| 28 | 1700 | Nc1cc(Cn2c(C(=O)NS(=O)(=O)c3ccccc3N)c(-c3ccc[nH]c3=O)c3cc(Cl)ccc32)ccn1 |
| 2200 | – | CS(=O)(=O)NC(=O)Cc1c(-c2ccc[nH]c2=O)c2cc(Cl)ccc2n1Cc1ccnc(N)c1 |
| 41 | 2200 | CS(=O)(=O)NC(=O)c1c(-c2ccc[nH]c2=O)c2cc(Cl)ccc2n1Cc1ccc(F)cc1F |
